High-throughput results deposited in PubChem by several laboratories.
Hits are enriched below; roughly 4.3% of the tested compounds scored in any of these assays.
RBBP9 inhibitor: human RBBP9 hydrolase inhibition | O75884 | recombinant RBBP9, FP-Rh probe fluorescence polarization | inhibition, % at 7.94 µM | 220,000 compounds, 0.2% hits;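 active = inhibition above the campaign mean of all tested compounds plus 3 SD, cut at about 14% in these data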
Target sequence (O75884 whole entry, looked up): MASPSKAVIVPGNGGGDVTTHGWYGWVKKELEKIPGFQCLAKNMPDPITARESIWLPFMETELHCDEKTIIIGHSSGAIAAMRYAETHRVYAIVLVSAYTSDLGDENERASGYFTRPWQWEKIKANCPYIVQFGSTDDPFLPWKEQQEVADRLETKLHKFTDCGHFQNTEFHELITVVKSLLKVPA
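System: RBBP9 protein / Quantity: 2.5 µM RBBP9 dispensing solution, before mixing / Also added: Serine-hydrolase probe FP-Rh, 375 nM pre-mixing / Dosing: 7.94 µM single dose, 0.794% DMSO / Timing: enzyme-compound preincubation 30 min, then probe labeling 45 min, 25 °C / Signal: FP readout at 525/598 nm / Controls: DMSO-treated enzyme wells and wells lacking RBBP9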
ALR inh: inhibitors of human sulfhydryl oxidase ALR; P55789; 290,000 compounds, 3.8% hits; inhibition, % (concentration not given with the values); purified ALR, DTT oxidation, H2O2 HRP-luminol luminescence;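 active = mean replicate inhibition above about 79%, with every replicate also reaching it, limit read from the data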
UBC9 SUMO inh: inhibitors of human SUMOylation (UBC9). P63279. HTRF SUMOylation assay, SAE1/SAE2 + UBC9, in vitro. inhibition, % at 35 µM. 290,000 compounds, 0.36% hits. AID 2006; in the data active = inhibition above about 50%, passing the limit was not always enough
Target sequence (P63279 whole entry, looked up): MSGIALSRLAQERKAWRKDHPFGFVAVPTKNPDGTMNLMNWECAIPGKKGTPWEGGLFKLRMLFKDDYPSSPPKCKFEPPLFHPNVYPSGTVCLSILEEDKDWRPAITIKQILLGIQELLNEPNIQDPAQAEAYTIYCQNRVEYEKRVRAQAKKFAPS
Rin1-Abl PPI inh: inhibitors of human Rin1-Abl protein interaction. AID 588664. inhibition, % at 7.35 µM. 360,000 compounds, 0.4% hits. P00519+Q13671. TR-FRET Rin1/Abl binding, biochemical; in the data active = inhibition above about 5%, passing the limit was not always enough
PREPL inh: inhibits the human prolyl oligopeptidase-like enzyme; Q4J6C6; recombinant PREPL, fluorescence polarization activity-based probe; inhibition, % at 5.96 µM; 320,000 compounds, 0.68% hits; in the data active = inhibition above about 43%
UBC13 polyUb: blocks human UBC13 polyubiquitin chain formation | P61088 | TR-FRET | inhibition, % at 20 µM | 330,000 compounds, 0.47% hits; in the data active = inhibition above about 45%, passing the limit was not always enough
Target sequence (P61088 whole entry, looked up): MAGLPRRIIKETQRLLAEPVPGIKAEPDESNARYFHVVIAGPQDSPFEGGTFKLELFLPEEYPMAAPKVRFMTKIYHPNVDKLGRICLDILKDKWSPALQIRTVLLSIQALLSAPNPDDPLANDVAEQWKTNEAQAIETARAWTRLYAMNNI
Each line names hits and unclear results; the compound was inactive in the other large screens.

C#CCOCCOCCOCCNc1nc(N2CCN(C(=O)[C@H](CCCCN)n3cc(CN)nn3)CC2)nc(N2CCN(C(=O)[C@H](CO)n3cc([C@@H](N)C(C)C)nn3)CC2)n1	none (no result: RBBP9 inhibitor, UBC9 SUMO inh)
CCOC(=O)N1CCC(NC(=O)CSCc2nc(-c3ccc(C)cc3)oc2C)CC1	none (no result: RBBP9 inhibitor, UBC9 SUMO inh)
CCOc1ccc(CSC2=NCCN2)cc1[N+](=O)[O-]	ALR inh 99
Oc1ccc(Cl)cc1C=Nc1ccc2c3c(cccc13)CC2	UBC9 SUMO inh 57 (no result: ALR inh)
CC(=O)Nc1ccc(S(=O)(=O)N2CCN=C2SCc2ccccc2C)cc1	ALR inh 98 (no result: RBBP9 inhibitor)
Cc1ccc(S(=O)(=O)NCC(=O)NCC2CCCCC2)cc1C	ALR inh 97 (no result: RBBP9 inhibitor)
O=C(Nc1ccc(F)cc1)Nc1csc2ccccc12	none
Cc1ccc(CSCC(=O)Nc2cc(S(=O)(=O)N3CCOCC3)ccc2OCC(F)(F)F)cc1	none (no result: RBBP9 inhibitor, ALR inh, UBC9 SUMO inh, PREPL inh, UBC13 polyUb)
O=C(c1ccc(F)cc1)N1CCOCC1	none
CCNC(=S)NNC(=O)c1nn(C)c(C)c1Cl	none
CCOc1ccc(-n2c(=S)sc3c(=O)[nH]c(SCC(=O)C(C)(C)C)nc32)cc1	none
O=C1c2ccccc2C(Nc2ccc3c(c2)OCCO3)N1Cc1ccc2c(c1)OCO2 (centres undefined)	ALR inh 98
COc1ccc(-c2nc(CS(=O)(=O)CC(=O)NCCCN3CCOCC3)c(C)o2)cc1	none (no result: RBBP9 inhibitor)
O=c1c2ccccc2nc(COc2ccccc2)n1/N=C/c1ccc(O)c(O)c1	ALR inh 98
Cc1ccc(NNC(=O)c2cc(C)on2)c(C)c1	ALR inh inconclusive
Cc1csc(/N=C/c2ccc([N+](=O)[O-])cc2)n1	ALR inh 85 (no result: UBC13 polyUb)
Nc1cc(=O)[nH]c(SCCSc2ccc(F)cc2)n1	none (no result: RBBP9 inhibitor)
Clc1ccc(-c2nc3ccncc3[nH]2)cc1	ALR inh 99
COc1cc(Cn2cnnn2)ccc1O	ALR inh 81
COc1cccc(CNC(=O)c2ccccc2NC(=O)C2=C(C)OCCS2)c1	none (no result: RBBP9 inhibitor)
N#CCc1nn(-c2ccccc2)c2ncnc(N)c12	none
COc1ccc(-c2ccc(C(=O)NC3CCCCC3)c3occc23)c(C)c1	none (no result: RBBP9 inhibitor, ALR inh, UBC9 SUMO inh, PREPL inh, UBC13 polyUb)
CC(NC(=O)CCCCCNC(=O)N1CCn2c1nc1ccccc12)c1ccccc1 (centres undefined)	ALR inh 92 (no result: RBBP9 inhibitor)
CCCS(=O)(=O)NC(=O)C1(C)CCN(C(=O)c2cc(C)oc2C)C1 (centres undefined)	none (no result: RBBP9 inhibitor, ALR inh, UBC9 SUMO inh, PREPL inh, UBC13 polyUb)
O=C1CCN(CCc2ccccc2)CCN1[C@H](CSc1ccc(Br)cc1)c1ccccc1	none (no result: RBBP9 inhibitor, ALR inh)
O=S1(=O)C[C@H](N2CCCC2)[C@@H](COCc2ccccc2)N1	none (no result: RBBP9 inhibitor, ALR inh, UBC9 SUMO inh, PREPL inh, UBC13 polyUb)
CCCCNC(=O)C1(C)CCCCN1Cc1ccc(-c2ccccc2)cc1 (centres undefined)	none (no result: RBBP9 inhibitor, ALR inh, UBC9 SUMO inh, PREPL inh, UBC13 polyUb)
CCN(CC)c1ccc(NC(=O)C2CCCN(S(=O)(=O)c3cccnc3)C2)c(C)c1 (centres undefined)	ALR inh 99
CC1CCC(C(C)C)C(OC(=O)COC(=O)c2ccc(N)cc2)C1 (centres undefined)	none
CCOc1ccc(NCc2cccn2-c2nnc(N3CCC(C(=O)NCCCN4CCCCC4)CC3)s2)cc1	ALR inh 99 (no result: RBBP9 inhibitor)
O=C(Nc1cccc2ccccc12)c1ccc2sc([C@H]3C[C@H](O)[C@@H](CO)O3)nc2c1	none (no result: RBBP9 inhibitor, ALR inh, UBC9 SUMO inh, PREPL inh, UBC13 polyUb)
Cc1c(C(=O)N(C)C)c2cc(Cl)ccc2n1O	ALR inh 97.7
Cc1cc(C2(c3ccc(O)c(C)c3)OC(=O)c3ccccc32)ccc1O	ALR inh 77
O=C(CN1CCCCC1)Nc1ccc(N2CCCCCC2)cc1	ALR inh 99
CC1(C)c2cc(O)ccc2OC1N1CCOCC1 (centres undefined)	ALR inh 99 (no result: RBBP9 inhibitor)
CCC(CO)Oc1cc(NCc2ccc(O)cc2)c2ncn(C(C)C)c2c1 (centres undefined)	ALR inh 98.6 (no result: RBBP9 inhibitor, UBC9 SUMO inh)
CCN(c1ccc(NC(=O)COC(=O)CCC(=O)c2ccc(F)cc2)cc1)C(C)C	ALR inh 93
Nc1nc2cc(S(=O)(=O)NC3=NCCCCC3)ccc2s1	ALR inh 91
CCOC(=O)c1c(NC(=O)/C=C/C(=O)O)sc(C)c1-c1ccc(C)c(C)c1	ALR inh 97.7
O=C(O)CSCC(=O)Nc1ccc(C2CCCCC2)cc1	ALR inh 98
COc1cc(NC(=O)Nc2cccn3nc(COCCO)nc23)cc(OC)c1OC	none (no result: RBBP9 inhibitor, ALR inh, UBC9 SUMO inh, PREPL inh, UBC13 polyUb)
COc1cc(OC)cc(C(=O)NCCSc2c[nH]c3ccccc23)c1	ALR inh 90.9
CC1(N=Cc2cc(Cl)ccc2O)COP(=O)(Nc2ccccc2)OC1 (centres undefined)	none (no result: RBBP9 inhibitor, ALR inh, UBC9 SUMO inh, PREPL inh, UBC13 polyUb)
CN(C(=O)CCc1nc2ccccc2c(=O)[nH]1)C1CCS(=O)(=O)C1 (centres undefined)	none (no result: RBBP9 inhibitor, UBC9 SUMO inh)
CCCCNC(=O)C1(C)CCCCCN1Cc1cc2ccccc2o1 (centres undefined)	none (no result: RBBP9 inhibitor, ALR inh, UBC9 SUMO inh, PREPL inh, UBC13 polyUb)
O=C(NCc1ccccc1)c1ccc2c(=O)n(CC3CCCO3)c(=S)[nH]c2c1 (centres undefined)	none (no result: ALR inh)
O=C1c2ccccc2C(=O)C12OC2c1cccc2ccccc12 (centres undefined)	UBC9 SUMO inh 96, Rin1-Abl PPI inh 13
Cc1nc(C)c(-c2csc(Nc3ccc(F)cc3)n2)s1	ALR inh 94
O=[N+]([O-])c1ccc(-c2nc(Cl)c3c(n2)CCCC3)o1	none (no result: RBBP9 inhibitor, ALR inh, UBC9 SUMO inh, PREPL inh, UBC13 polyUb)
COc1ccc(S(=O)(=O)N2CC(C)N(C(=O)N(C)C)C2C(C)C)cc1 (centres undefined)	none (no result: RBBP9 inhibitor)
CCCOc1ccc(-c2c(C(=O)N/N=C(\C)c3ccncc3)nnn2-c2nonc2N)cc1	none (no result: RBBP9 inhibitor)
CCOC(=O)N(Cc1ccccc1)Cc1ccc(C(=O)N[C@@H](Cc2ccccc2)C(=O)O)cc1	none (no result: RBBP9 inhibitor, UBC9 SUMO inh)
COc1ccc(CC(C)Nc2cccc(SC)c2)cc1 (centres undefined)	none (no result: RBBP9 inhibitor, PREPL inh)
CN(C)Cc1c(O)ccc2[nH]cnc12	none
C=CCn1c(N)c(C(=O)NCC2CCCO2)sc1=S (centres undefined)	ALR inh 99
Cc1cc(C)c(C)c(S(=O)(=O)N2C(=S)NC(=O)C2C(C)C)c1C (centres undefined)	ALR inh 96.3
Cc1ccc(Nc2nnc(SC(C)C(=O)NCC3CCCO3)s2)cc1 (centres undefined)	none (no result: RBBP9 inhibitor, UBC9 SUMO inh)
Nc1nc(/C=C/c2ccc(F)cc2)nc(-c2ccccc2O)n1	none
COc1ccc(N2CCN(c3oc(-c4ccccc4OC)nc3C#N)CC2)cc1	PREPL inh 52
Cc1nc(N[C@@H](Cc2c[nH]c3ccccc23)C(=O)O)c2oc3ccccc3c2n1	none (no result: Rin1-Abl PPI inh)
O=C(NNC(=O)c1cc(Br)ccc1Cl)c1csc(N2CCOCC2)n1	none (no result: RBBP9 inhibitor)
